Measurements published in PMC2034471 (Nucleic Acids Research, 2007).
Numbering of substitutions follows the chain as printed. Numbers in names are those of the source. Values belong to the molecule of their own block, whether it stands above or below them. Ends that are not written are not given here. Me2 = dimethylated (lysine)

What was measured:
[1] = system: rad9Δ cells complemented with rad9ΔTudor allele; assay: resistance of yeast cells to genotoxic stress, spot test; type: cell-based, Saccharomyces cerevisiae; details: 10-fold serial dilutions on YPD plates with drug; versus wild-type RAD9
Method in brief: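 The rad9Δ-L157 full RAD9 deletion strain carried a URA3 YCp50 plasmid: empty, wild-type RAD9 under its own promoter, or RAD9 lacking tudor aa 754–947. Overnight YPD cultures were diluted to OD 0.1 and grown 4–5 h. Tenfold dilutions were spotted on YPD ± camptothecin or 4-nitroquinoline 1-oxide, or plates given UV (120 J/m2) or X-rays (150 Gy, 2.5 Gy/min).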

[2] = system: mouse 53BP1 tudor fragment (1463–1617); assay: isothermal titration calorimetry; type: binding; details: 30°C; for Ka (ITC): 50 mM Tris/HCl pH 7.2, 50 mM NaCl, protein 18–33 µM, one-site model; for TΔS / ΔG / ΔH: ITC; for TΔS / ΔG: pH 7.2; for ΔH: pH 7.2, one-site model
Method in brief: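 Protein in the cell titrated with H4-K20me2 or H4K20me2-long peptide, generally 10–15 times more concentrated, both equilibrated in the same buffer, by automatic 5–10 µl injections. The first 2 µl injection was excluded. Peaks were integrated and baseline-corrected. Heat of dilution was taken from peptide injected into buffer. One-site fitting gave n, Ka and ΔH.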

ScRad9[754–947] = assay: NMR titration of ScRad9[754–947] with histone peptides; type: binding, Saccharomyces cerevisiae; details: ^1H-^15N HSQC, 600 MHz; protein 0.2–0.5 mM; 50 mM MES pH 6, 50 mM NaCl
Method in brief: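 15N-labelled protein (0.2–0.5 mM) in 50 mM MES pH 6, 50 mM NaCl, 1 mM EDTA, 1 mM NaN3, protease inhibitors, TSP reference. Methyl-lysine H3-K79 and H4-K20 tail peptides titrated to 9-, 7-, 5- or 2-fold molar excess. Weighted shift |Δδ1H| + 0.1×|Δδ15N| plotted against ligand concentration; Kd fitted from the curves.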

[3] = target: Mm53BP1[1463–1617] (mouse) (UniProt P70399); assay: NMR titration
Mm53BP1[1463–1617] = Mm53BP1[1463–1617] (mouse, UniProt P70399 1463-1617); assay: ITC
[4] = system: single-stranded and double-stranded DNA; details: EMSA; human 53BP1; ref [33]; cited from earlier work
[5] = aggregation / stability of Rad9 fragments in solution; type: physicochemical
DNA = assay: surface plasmon resonance, DNA binding; details: versus wild-type ScRad9[754–931]; data not shown
histone H3 = details: GST fusion; ref [16],[32]; cited from earlier work
H3 from calf thymus = assay: GST-pulldown, binding to histone H3; details: calf thymus H3, immunoblotting after elution from beads; data not shown
[6] = system: 146 bp double-stranded DNA; assay: EMSA, 146 bp ds DNA; type: binding; details: DNA 26 nM, 2- to 128-fold molar excess of protein
Method in brief: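 146 bp fragment made by PCR on a pUC(357.4) digest template and 5′-end labelled with 32P-ATP/T4 polynucleotide kinase at 37°C. Protein fragments incubated with labelled DNA for 2 h at 22°C in 50 mM Tris–HCl pH 8.0, 1 mM EDTA, 1 mM AEBSF, 1 mM DTT, 50 mM NaCl, 0.1% triton X-100. Resolved on pre-run 6% native polyacrylamide (29:1) in 0.5× TEG at 70 V. Complexes detected by autoradiography of dried gels at –80°C.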

10 bp oligonucleotide = details: NMR; ref [15]; cited from earlier work

Molecule: CC[C@@]1(O)C(=O)OCc2c1cc1n(c2=O)Cc2cc3ccccc3nc2-1 [camptothecin]
sensitivity of rad9ΔTudor cells to DNA damage [1]: hypersensitivity to DNA damage which was particularly pronounced

Molecule: GKGGAKRHRK*VLRDNIQGK [H4-K20me2-long]
Ka (ITC) [2]: 110000 ± 16000 M⁻¹
TΔS [2]: 4.6 kcal/mol
ΔG [2]: –6.9 kcal/mol
ΔH [2]: –2.3 ± 0.1 kcal/mol

binding to ScRad9[754–947] (^1Hn and ^15N chemical shifts) (ScRad9[754–947]): cannot bind
Molecule: KRHRK*VLRD [metazoan H4K20me2]
Ka (ITC) [2]: 130000 ± 16000 M⁻¹
TΔS [2]: 4.9 kcal/mol
ΔG [2]: –7.1 kcal/mol
ΔH [2]: –2.2 ± 0.1 kcal/mol

Molecule: O=[N+]([O-])c1cc[n+]([O-])c2ccccc12 [4-nitroquinoline 1-oxide]
sensitivity of rad9ΔTudor cells to DNA damage [1]: hypersensitivity to DNA damage

Kd [3]: 1500 µM
Molecule: H3-K79me2 peptide

binding to ScRad9[754–947] (^1Hn and ^15N chemical shifts) (ScRad9[754–947]): cannot bind
Molecule: KRHRK*ILRD [yeast H4K20me2]

Ka (Mm53BP1[1463–1617]): 110000 M⁻¹
Kd (Mm53BP1[1463–1617]): 8.8 µM
dH (Mm53BP1[1463–1617]): -2.3 ± 0.1 kcal/mol
stoichiometry N (Mm53BP1[1463–1617]): 1
Molecule: GKGGAKRHRKVLRDNIQGK (K* dimethylated (K20, tenth residue of the peptide)) [Metazoan H4-K20me2-long peptide]

Ka (Mm53BP1[1463–1617]): 130000 M⁻¹
Kd (Mm53BP1[1463–1617]): 7.7 µM
dH (Mm53BP1[1463–1617]): -2.2 ± 0.1 kcal/mol
stoichiometry N (Mm53BP1[1463–1617]): 1
Molecule: KRHRK(Me2)VLRD [Metazoan H4-K20me2 peptide]

B1: fragments 1319–1480: human 53BP1 fragment 1319–1480 containing the RG-rich stretch (protein, UniProt Q12888 1319-1480, looked up, fragment)
chain: TSLSAMHSSGSSGKGAGPLRGKTSGTEPADFALPSSRGGPGKLSPRKGVSQTGTPVCEEDGDAGLGIRQGGKAPVTPRGRGRRGRPPSRTTGTRETAVPGPLGIEDISPNLSPDDKSFSRVVPRVPDSTRRTDVGAGALRRSDSPEIPFQAAAGPSDGLDAS
interaction with DNA in vitro [4]: interact with single-stranded and double-stranded DNA in vitro

B2: ScRad9[754–931]: shorter fragment 754–931 of S. cerevisiae Rad9 (protein, UniProt P14737 754-931, looked up, fragment)
chain: GKDSKEQSYVFPEGIRTADNSFLSKDDIIFGNAVWCQYTWNYKFYPGILLEVDTNQDGCWIYFETGRSLTKDEDIYYLDIRIGDAVTFDGNEYVVVGLECRSHDLNIIRCIRGYDTVHLKKKNASGLLGKRTLIKALSSISLDLSEWAKRAKIILEDNEKNKGDAYRYLRHPIRGRKS
aggregation propensity / rate relative to ScRad9[754–947] [5]: same aggregation propensity

DNA-binding capacity by surface plasmon resonance (DNA): looses the DNA-binding capacity
B3: ScRad9[754–931,C789A,C812S,C853S] (protein, UniProt P14737 754-931, looked up, variant C789A C812S C853S)
chain: B2 chain with C36A, C59S, C100S
aggregation propensity / rate relative to ScRad9[754–947] [5]: 1.5 times faster

B4: 1480–1616: human 53BP1 fragment 1480–1616 containing the tudor region (protein, UniProt Q12888 1480-1616, looked up, fragment)
chain: SSPGNSFVGLRVVAKWSSNGYFYSGKITRDVGAGKYKLLFDDGYECDVLGKDILLCDPIPLDTEVTALSEDEYFSAGVVKGHRKESGELYYSIEKEGQRKWYKRMAVILSLEQGNRLREQYGLGPYEAVTPLTKAAD
interaction with DNA in vitro [4]: interact with single-stranded and double-stranded DNA in vitro

B5: GST-ScRad9[750–917]: Rad9 construction reported by two different groups; stability by NMR tested here (protein, UniProt P14737 750-917, looked up, fragment)
chain: ETGSGKDSKEQSYVFPEGIRTADNSFLSKDDIIFGNAVWCQYTWNYKFYPGILLEVDTNQDGCWIYFETGRSLTKDEDIYYLDIRIGDAVTFDGNEYVVVGLECRSHDLNIIRCIRGYDTVHLKKKNASGLLGKRTLIKALSSISLDLSEWAKRAKIILEDNEKNKGD
modifications: GST tag
NMR signal lost ([5]; after 2.5 h at 30°C): 40%
capture of histone H3 (histone H3): capture of histone H3

B6: GST-ScRad9[754–947]: GST fusion of ScRad9[754–947] (protein)
chain: GKDSKEQSYVFPEGIRTADNSFLSKDDIIFGNAVWCQYTWNYKFYPGILLEVDTNQDGCWIYFETGRSLTKDEDIYYLDIRIGDAVTFDGNEYVVVGLECRSHDLNIIRCIRGYDTVHLKKKNASGLLGKRTLIKALSSISLDLSEWAKRAKIILEDNEKNKGDAYRYLRHPIRGRKSMTNVLSPKKHTDDEKD
modifications: left off: GST, end not stated, kept
H3 captured in GST-pull-down (H3 from calf thymus): not together

B7: Mm53BP1[1463–1617]: mouse 53BP1 fragment 1463–1617, tandem tudor region (protein)
chain: PFQAATGSSDGLDSSSSGNSFVGLRVVAKWSSNGYFYSGKITRDVGAGKYKLLFDDGYECDVLGKDILLCDPIPLDTEVTALSEDEYFSAGVVKGHRKESGELYYSIEKEGQRKWYKRMAVILSLEQGNRLREQYGLGPYEAVTPLTKAADISLD
interaction with 146 bp ds DNA by gel retardation [6]: could not detect any interaction
affinity for 10 bp oligonucleotide, in words (10 bp oligonucleotide): millimolar affinity interaction
